Reference: PMC5908246 (Cell reports, 2018)
“Also recorded” adds a separate entry of the source. Where two headings read alike, the source gives them in different places. No end group written: not given here.

Tests used:
[1] = target: Med15 activator-binding domain 1 (ABD1) (S. cerevisiae (yeast)) (UniProt P19659); assay: ITC
[2] = target: Gcn4 tAD (residues 1–134) labeled with Oregon Green 488 (S. cerevisiae) (UniProt P03069); assay: fluorescence polarisation
[3] = target: Gcn4 N-terminal activation domain (nAD; residues 1–100) (S. cerevisiae) (UniProt P03069); assay: ITC
[4] = target: Gcn4 cAD (residues 101–134) labeled with Oregon Green 488 (S. cerevisiae) (UniProt P03069); assay: fluorescence polarisation
[5] = target: T1, Med15 ABD2 (Saccharomyces cerevisiae, UniProt P19659); assay: ITC binding, Med15 ABD2; set-up: species or system S. cerevisiae; settings: 20 mM KH2PO4 (pH 7.5), 200 mM KCl, nAD 0.111 mM vs ABD2 1.60 mM, ABD2 0.224 mM vs cAD 2.35 mM, not measurable due to weak binding or low heats of binding
T1 sequence (P19659 277-368): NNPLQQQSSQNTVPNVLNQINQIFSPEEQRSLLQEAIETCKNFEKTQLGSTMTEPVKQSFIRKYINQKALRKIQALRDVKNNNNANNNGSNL

[6] = target: T2, Med15 ABD3 (Saccharomyces cerevisiae, UniProt P19659); assay: ITC binding, Med15 ABD3; set-up: species or system S. cerevisiae; settings: 20 mM KH2PO4 (pH 7.5), 200 mM KCl; for Kd: nAD 0.111 mM vs ABD3 1.12 mM, ABD3 0.236 mM vs cAD 2.35 mM, single binding site model
T2 sequence (P19659 484-651): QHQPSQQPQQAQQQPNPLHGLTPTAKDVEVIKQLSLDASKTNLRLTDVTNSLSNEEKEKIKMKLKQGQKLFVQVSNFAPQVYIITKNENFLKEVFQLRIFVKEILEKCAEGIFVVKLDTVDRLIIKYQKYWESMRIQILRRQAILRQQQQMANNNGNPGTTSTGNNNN
Outline: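 ITC was run on a MicroCal ITC200 in 20 mM KH2PO4 (pH 7.5), 200 mM KCl. In one run, Gcn4 nAD in the cell (0.111 mM) was titrated with Med15 ABD3 from the syringe (1.12 mM). In the other, ABD3 in the cell (0.236 mM) was titrated with Gcn4 cAD (2.35 mM). Data were fitted with a single binding site model.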

[7] = target: T1, Med15 ABD2; assay: Fluorescence polarization binding, Med15 ABD2; set-up: species or system S. cerevisiae
Outline: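 Gcn4 AD peptides (nAD, cAD, tAD) labelled with Oregon Green 488 were titrated with Med15 ABD2, giving 15 concentrations spanning 0–250 μM for tAD. Proteins were size-exclusion purified into 20 mM KH2PO4 (pH 7.5), 200 mM KCl. Polarization was measured on a Beacon 2000. Kd was fitted with a one-site total binding model including a nonspecific term and background.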

[8] = target: T3, Med15 ABD1 (Saccharomyces cerevisiae, UniProt P19659); assay: NMR competition: unlabeled cAD added to 15N-tAD + ABD1; type: binding, S. cerevisiae; settings: (1H,15N)-HSQC
T3 sequence (P19659 158-238 limits assumed): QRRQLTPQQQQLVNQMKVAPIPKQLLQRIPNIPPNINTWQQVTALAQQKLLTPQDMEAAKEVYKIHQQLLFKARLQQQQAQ

[9] = target: T3, Med15 ABD1; settings: ITC; 20 mM KH2PO4 (pH 7.5), 200 mM KCl; cAD; ref Brzovic et al., 2011; cited from earlier work
[10] = target: T4, Med15 KIX (Saccharomyces cerevisiae, UniProt P19659); settings: FP; Oregon Green 488-labeled Gcn4 peptide; ref Herbig et al., 2010; cited from earlier work
T4 sequence (P19659 6-91): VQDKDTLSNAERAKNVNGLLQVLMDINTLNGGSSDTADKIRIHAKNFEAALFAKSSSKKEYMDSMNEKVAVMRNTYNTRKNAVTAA

[11] = target: T3, Med15 ABD1; settings: ref Brzovic et al., 2011; cited from earlier work
[12] = target: T5, Med15 ABD123 (Saccharomyces cerevisiae, UniProt P19659, DEL239-272/DEL373-483); assay: Fluorescence polarization binding, Med15 ABD123; set-up: species or system S. cerevisiae; settings: tAD binding to ABD123
T5 sequence (P19659 with tags, fused parts or gaps DEL239-272/DEL373-483): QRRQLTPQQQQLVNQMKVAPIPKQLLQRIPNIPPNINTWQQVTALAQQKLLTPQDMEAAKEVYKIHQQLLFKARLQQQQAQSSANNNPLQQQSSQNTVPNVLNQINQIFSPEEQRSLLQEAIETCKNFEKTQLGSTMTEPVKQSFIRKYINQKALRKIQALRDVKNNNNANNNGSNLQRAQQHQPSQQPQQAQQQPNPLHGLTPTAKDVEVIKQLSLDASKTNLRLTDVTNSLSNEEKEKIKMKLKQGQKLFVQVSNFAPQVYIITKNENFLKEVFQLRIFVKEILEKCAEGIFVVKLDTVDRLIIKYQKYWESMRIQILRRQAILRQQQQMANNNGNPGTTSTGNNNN
Outline: (§1)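 Gcn4 tAD peptide labelled with Oregon Green 488 was titrated with 15 Med15 concentrations spanning 0–250 μM (ABD123 or KIX123). Proteins were in 20 mM KH2PO4 (pH 7.5), 200 mM KCl. Polarization was read on a Beacon 2000. Kd came from non-linear regression to a one-site total binding model (Bmax·X/(Kd+X) + NS·X + background).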

[13] = system: Med15 KIX123; assay: Fluorescence polarization binding, Med15 KIX123; set-up: species or system S. cerevisiae; settings: KIX123 vs ABD123
Outline: as §1

[14] = system: individual Med15 ABDs; assay: ITC and/or FP binding to individual Med15 ABDs; set-up: species or system S. cerevisiae
Outline: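 Med15 ABD and Gcn4 AD proteins came from E. coli BL21(DE3) RIL and were polished by size exclusion into 20 mM KH₂PO₄ (pH 7.5), 200 mM KCl; concentrations were set by UV-Vis. FP used Oregon Green 488-labelled Gcn4 peptides, with 15 Med15 concentrations (0–250 µM) against tAD and 0–225 µM ABD3 against cAD. FP data were fit to a one-site total binding model with a nonspecific term. ITC data were fit to a single-site model.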

[15] = target: T3, Med15 ABD1; assay: ITC binding, Med15 ABD1; set-up: species or system S. cerevisiae; settings: 200 mM KCl
Outline: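 ITC was run on a MicroCal ITC200 in 20 mM KH2PO4 (pH 7.5), 200 mM KCl. Med15 ABD1 in the cell (0.150 mM) was titrated with Gcn4 nAD from the syringe (1.50 mM). Thermodynamic parameters came from a single binding site model fit.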

[16] = target: T3, Med15 ABD1; assay: NMR secondary structure propensity upon binding ABD1; set-up: species or system S. cerevisiae; settings: bound to ABD1; backbone chemical shifts, ncSPC; 25°C
Outline: (§2)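 ¹³C,¹⁵N-labelled Gcn4 nAD was titrated with unlabelled Med15 ABD at ~200 μM labelled sample. Bound-state assignments were checked by triple-resonance experiments. Secondary structure propensity came from backbone chemical shifts via ncSPC.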

[17] = target: T1, Med15 ABD2; assay: NMR secondary structure propensity upon binding ABD2; set-up: species or system S. cerevisiae; settings: bound to ABD2, saturating; backbone chemical shifts, ncSPC; 25°C
Outline: as §2

[18] = system: Med15 KIX domain (in KIX123); assay: EDC crosslinking-MS, KIX123-tAD, links to KIX; type: binding, S. cerevisiae; settings: EDC 7.5 mM, Sulfo-NHS 2 mM, 2 hr, room temperature; Gcn4 1–140
Outline: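 Gcn4 AD and KIX123 were purified by size exclusion into PBS (pH 7.2) and cross-linked for 2 hr at room temperature. Samples were reduced (50 mM TCEP, 8 M urea, 37°C, 15 min), alkylated (15 mM iodoacetamide, dark, 37°C, 1 hr), diluted 10-fold in 100 mM ammonium bicarbonate and digested overnight at 37°C with trypsin (1:15 w/w). After C18 cleanup, peptides were run on an Orbitrap Elite with HCD and a 90 min 5–40% ACN gradient. pLink and Nexus searches used 5% FDR, and a crosslink required ≥4 consecutive b/y ions per peptide.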

[19] = target: T3, Med15 ABD1; settings: FP; Oregon Green 488-labeled Gcn4 peptide; ref Herbig et al., 2010; cited from earlier work
[20] = target: T1, Med15 ABD2; settings: FP; Oregon Green 488-labeled Gcn4 peptide; ref Herbig et al., 2010; cited from earlier work
[21] = target: T2, Med15 ABD3; settings: FP; Oregon Green 488-labeled Gcn4 peptide; ref Herbig et al., 2010; cited from earlier work
[22] = target: T5, Med15 ABD123; settings: FP; Oregon Green 488-labeled Gcn4 peptide; ref Herbig et al., 2010; cited from earlier work

Molecule: Gcn4 N-terminal activation domain (nAD; residues 1–100) (from UniProt P03069 1-100) (domain or fragment)
- Kd [1]: 10.8 µM
- dH [1]: 2450 cal/mol

Molecule: Med15 158–651 Δ239–272, Δ373–483 (ABD123) (from UniProt P19659 158-651) (domain or fragment)
- Kd [2]: 0.109 µM

Molecule: Med15 activator-binding domain 1 (ABD1) (from UniProt P19659 158-238) (domain or fragment)
- Kd [2]: 2.66 µM

Molecule: Med15 activator-binding domain 2 (ABD2; residues 277–368) (from UniProt P19659 277-368) (domain or fragment)
- Kd [2]: 19.5 µM

Molecule: Med15 activator-binding domain 3 (ABD3; Med15 484–651) (from UniProt P19659 484-651) (domain or fragment)
- Kd [3]: 23.9 µM
- dH [3]: 7020 cal/mol
- Kd [4]: 13.9 µM
- Kd [2]: 4.4 µM

Molecule: STDSTPMFEYENLEDNSKEWTSLFDNDIPVTTDD [cAD]
- Kd [5]: unable to measure
- Kd [6]: unable to measure
- weaker binding (cAD to ABD2) than the other pairwise interactions [7]: ~ 10 fold
- affinity for ABD2 (in words) ([7]; compared with nAD or tAD): substantially weaker affinity
- competition with 15N-tAD for ABD1 [8]: cAD can compete off both cAD and nAD residues
- ΔS [9]: 4.58 cal/mol/deg
- Kd [10]: neither nAD nor cAD showed detectable KIX binding; also recorded: unable to measure
- helical structure upon ABD1 binding, residues 117–125 [11]: adopt helical structure

B1: tAD: tandem AD polypeptide, Gcn4 residues 1–134 (1–140 in crosslinking) (protein, UniProt P03069 1-134, looked up, fragment)
chain: MSEYQPSLFALNPMGFSPLDGSKSTNENVSASTSTAKPMVGQLIFDKFIKTEEDPIIKQDTPSNLDFDFALPQTATAPDAKTVLPIPELDDAVVESFFSSSTDSTPMFEYENLEDNSKEWTSLFDNDIPVTTDD
- higher affinity than the strongest piecemeal interaction [12]: about 20 fold
- increase of Gcn4 affinity by presence of KIX along with ABD1,2,3 [13]: ~ 30%
- affinity for individual ABDs (in words) [14]: affinity close to the stronger of the individual nAD or cAD interactions

B2: nAD: N-terminal activation domain of Gcn4, residues 1–100 (protein, UniProt P03069 1-100, looked up, fragment)
chain: MSEYQPSLFALNPMGFSPLDGSKSTNENVSASTSTAKPMVGQLIFDKFIKTEEDPIIKQDTPSNLDFDFALPQTATAPDAKTVLPIPELDDAVVESFFSS
- ΔH ([15]; 20 mM KH2PO4 (pH 7.5), nAD): 2,454 ± 78 cal/mol
- ΔS ([15]; 20 mM KH2PO4 (pH 7.5), nAD): 31.0 cal/mol/deg
- Kd ([15]; Microcal ITC200, 20 mM KH2PO4 (pH 7.5), cell ABD1 0.150 mM, syringe nAD 1.50 mM, single binding site model): 10.8 ± 1.5 µM
- Kd [5]: unable to measure
- ΔH [6]: 7,015 ± 221 cal/mol
- Kd [6]: 23.9 ± 2 µM
- helical content of the other three nAD hydrophobic clusters [16]: < 20%
- helical content of C-terminal hydrophobic cluster (residues 94–98) [17]: ~ 25%
- crosslinks to Med15 KIX domain [18]: crosslinks extensively to Gcn4 in the large complex, mainly to nAD
- Kd [19]: 3.3 ± 0.5 µM
- Kd [20]: 21.8 ± 3.8 µM
- Kd [21]: 2600 ± 400 nM
- Kd [10]: neither nAD nor cAD showed detectable KIX binding; also recorded: unable to measure
- Kd [22]: 360 ± 20 nM
